According to ChEMBL document CHEMBL1143221, “Two-carbon-elongated HIV-1 protease inhibitors with a tertiary-alcohol-containing transition-state mimic” (J Med Chem, 2008):

Assays:
Protease = Protease (Human immunodeficiency virus 1, UniProt Q9YQ12); assay: Inhibition of HIV1 protease expressed in Escherichia coli
[1] = tested on: Human immunodeficiency virus 1; assay: Antiviral activity against HIV1 in MT4 cells by XTT assay; type: functional, organism-based; conditions: Human immunodeficiency virus 1, MT4
[2] = Cytotoxicity against human MT4 cells; type: cell-based
[3] = Permeability from apical to basolateral side of human Caco-2 cell membrane; type: ADME, cell-based
[4] = Metabolic stability in human liver microsomes after 30 mins; type: ADME, Microsome; conditions: read-out: Stability
Procedure, shortened: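 Test compound incubated with human liver microsomes for 30 min at 37 °C. Read-out is percent parent compound remaining.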

Protease, sequence (Q9YQ12 whole entry): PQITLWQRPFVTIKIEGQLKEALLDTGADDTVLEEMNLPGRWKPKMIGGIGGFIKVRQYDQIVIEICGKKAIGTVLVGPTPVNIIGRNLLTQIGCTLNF

SMILES	Ki (Protease) [nM]	Papp A→B [3] [×10⁻⁶ cm/s]	remaining at 0.5 h [4] [%]	EC50 [1] [nM]	CC50 [2] [nM]
COC(=O)N[C@H](C(=O)NN(CCC[C@@](O)(Cc1ccccc1)C(=O)N[C@H]1c2ccccc2C[C@H]1O)Cc1ccc(CN2CCOCC2)cc1)C(C)(C)C	11			880	> 10000
COC(=O)N[C@H](C(=O)NN(CCC[C@@](O)(Cc1ccccc1)C(=O)N[C@H]1c2ccccc2C[C@H]1O)Cc1ccc(-n2ccnc2)cc1)C(C)(C)C	3.3			170	> 10000
COC(=O)N[C@H](C(=O)NN(CCC[C@@](O)(Cc1ccccc1)C(=O)N[C@H]1c2ccccc2C[C@H]1O)Cc1ccc(F)cc1)C(C)(C)C	6.7			980	> 10000
COC(=O)N[C@H](C(=O)NN(CCC[C@@](O)(Cc1ccccc1)C(=O)N[C@H]1c2ccccc2C[C@H]1O)Cc1ccc(-c2ccccc2)cc1)C(C)(C)C	7.3	> 20		780	7500
COC(=O)N[C@H](C(=O)NN(CCC[C@@](O)(Cc1ccccc1)C(=O)N[C@H]1c2ccccc2C[C@H]1O)Cc1ccc(OCc2cnc(Cl)s2)cc1)C(C)(C)C				600	> 10000
COC(=O)N[C@H](C(=O)NN(CCC[C@@](O)(Cc1ccccc1)C(=O)N[C@H]1c2ccccc2C[C@H]1O)Cc1ccc(-c2cncnc2)cc1)C(C)(C)C	2.4			220	> 10000
COC(=O)N[C@H](C(=O)NN(CCC[C@@](O)(Cc1ccccc1)C(=O)N[C@H]1c2ccccc2C[C@H]1O)Cc1ccc(-c2ccncc2)cc1)C(C)(C)C	2.8	< 20	94	170	> 10000
CC(C)(C)NC(=O)[C@@H]1CN(Cc2cccnc2)CCN1C[C@@H](O)C[C@@H](Cc1ccccc1)C(=O)N[C@H]1c2ccccc2C[C@H]1O				41	
COC(=O)N[C@H](C(=O)NN(CCC[C@@](O)(Cc1ccccc1)C(=O)N[C@H]1c2ccccc2C[C@H]1O)Cc1ccc(-c2csc(C)n2)cc1)C(C)(C)C	3.5			510	> 10000
COC(=O)N[C@H](C(=O)NN(CCC[C@@](O)(Cc1ccccc1)C(=O)N[C@H]1c2ccccc2C[C@H]1O)Cc1ccc(-c2nc(C(C)(C)C)cs2)cc1)C(C)(C)C	24			1000	> 10000
COC(=O)N[C@H](C(=O)NN(Cc1ccc(Br)cc1)C[C@](O)(Cc1ccccc1)C(=O)N[C@H]1c2ccccc2C[C@H]1O)C(C)(C)C				1100	
COC(=O)N[C@H](C(=O)NN(CCC[C@@](O)(Cc1ccccc1)C(=O)N[C@H]1c2ccccc2C[C@H]1O)Cc1ccc(-c2ccsc2)cc1)C(C)(C)C	10			560	> 10000
COC(=O)N[C@H](C(=O)NN(CCC[C@@](O)(Cc1ccccc1)C(=O)N[C@H]1c2ccccc2C[C@H]1O)Cc1ccc(-c2cn3ccsc3n2)cc1)C(C)(C)C	2.3			480	> 10000
COC(=O)N[C@H](C(=O)NN(CCC[C@](Cc1ccccc1)(O[Si](C)(C)C(C)(C)C)C(=O)N[C@H]1c2ccccc2C[C@H]1O)Cc1ccc(Br)cc1)C(C)(C)C	190			> 10000	5800
COC(=O)N[C@H](C(=O)NN(CCC[C@@](O)(Cc1ccccc1)C(=O)N[C@H]1c2ccccc2C[C@H]1O)Cc1ccc(N(C)C)cc1)C(C)(C)C	4.9			980	> 10000
COC(=O)N[C@H](C(=O)N[C@@H](Cc1ccccc1)[C@@H](O)CN(Cc1ccc(-c2ccccn2)cc1)NC(=O)[C@@H](NC(=O)OC)C(C)(C)C)C(C)(C)C [ATAZANAVIR]	2.7			3.9	
COC(=O)N[C@H](C(=O)NN(Cc1ccc(-c2cccnc2)cc1)C[C@](O)(Cc1ccccc1)C(=O)N[C@H]1c2ccccc2C[C@H]1O)C(C)(C)C				180	> 10000
COC(=O)N[C@H](C(=O)NN(Cc1ccc(Br)cc1)C(=O)CC[C@@](O)(Cc1ccccc1)C(=O)N[C@H]1c2ccccc2C[C@H]1O)C(C)(C)C				> 10000	> 10000
COC(=O)N[C@H](C(=O)NN(CCC[C@@](O)(Cc1ccccc1)C(=O)N[C@H]1c2ccccc2C[C@H]1O)Cc1ccc(C#N)cc1)C(C)(C)C	2.9			1200	> 10000
COC(=O)N[C@H](C(=O)NN(CCC[C@@](O)(Cc1ccccc1)C(=O)N[C@H]1c2ccccc2C[C@H]1O)Cc1ccc(-c2ccccn2)cc1)C(C)(C)C	2.8			470	> 10000
COC(=O)N[C@H](C(=O)NN(CCC[C@@](O)(Cc1ccccc1)C(=O)N[C@H]1c2ccccc2C[C@H]1O)Cc1ccc(I)cc1)C(C)(C)C	4.5			820	> 10000

More lines, main results first:

Ki (Protease) [nM]	Papp A→B [3] [×10⁻⁶ cm/s]	remaining at 0.5 h [4] [%]	SMILES	EC50 [1] [nM]	CC50 [2] [nM]
420	> 20		COC(=O)N[C@H](C(=O)NN(CCC[C@](O)(Cc1ccccc1)C(=O)N[C@H]1c2ccccc2C[C@H]1O)Cc1ccc(Br)cc1)C(C)(C)C	> 10000	> 10000
3.6			COC(=O)N[C@H](C(=O)NN(CCC[C@@](O)(Cc1ccccc1)C(=O)N[C@H]1c2ccccc2C[C@H]1O)Cc1ccc(N2CCOCC2)cc1)C(C)(C)C	500	> 10000
5.7	< 20		COC(=O)N[C@H](C(=O)NN(CCC[C@@](O)(Cc1ccccc1)C(=O)N[C@H]1c2ccccc2C[C@H]1O)Cc1ccccc1)C(C)(C)C	1200	> 10000
980			COC(=O)N[C@H](C(=O)NN(CCC[C@](Cc1ccccc1)(O[Si](C)(C)C(C)(C)C)C(=O)N[C@H]1c2ccccc2C[C@H]1O[Si](C)(C)C(C)(C)C)Cc1ccc(Br)cc1)C(C)(C)C	> 10000	> 10000
3.4			COC(=O)N[C@H](C(=O)NN(CCC[C@@](O)(Cc1ccccc1)C(=O)N[C@H]1c2ccccc2C[C@H]1O)Cc1ccc(Cl)cc1)C(C)(C)C	910	> 10000
2.3	> 20		COC(=O)N[C@H](C(=O)NN(CCC[C@@](O)(Cc1ccccc1)C(=O)N[C@H]1c2ccccc2C[C@H]1O)Cc1ccc(-c2nccs2)cc1)C(C)(C)C	210	> 10000
6.8			COC(=O)N[C@H](C(=O)NN(CCC[C@@](O)(Cc1ccccc1)C(=O)N[C@H]1c2ccccc2C[C@H]1O)CC(C)C)C(C)(C)C	1800	> 10000
3.6			COC(=O)N[C@H](C(=O)NN(CCC[C@@](O)(Cc1ccccc1)C(=O)N[C@H]1c2ccccc2C[C@H]1O)Cc1ccc(-c2noc(C)n2)cc1)C(C)(C)C	190	> 10000
3.6	< 20	94	COC(=O)N[C@H](C(=O)NN(CCC[C@@](O)(Cc1ccccc1)C(=O)N[C@H]1c2ccccc2C[C@H]1O)Cc1ccc(-c2cccnc2)cc1)C(C)(C)C	190	> 10000
	> 20		COC(=O)N[C@H](C(=O)NN(CCC[C@@](O)(Cc1ccccc1)C(=O)N[C@H]1c2ccccc2C[C@H]1O)Cc1ccc(Br)cc1)C(C)(C)C	850	> 10000
